Reference: ChEMBL document CHEMBL1159376, “Potential cancer chemopreventive constituents of the seeds of Dipteryx odorata (tonka bean)” (J Nat Prod, 2003)

Experiments:
[1] = Inhibition of 7,12-dimethylbenz[a]anthracene-induced […] lesions in mouse mammary organ culture model at 10 ug/ml; assay type: functional; conditions: Mammary gland
Outline: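 Mouse mammary glands in organ culture with 7,12-dimethylbenz[a]anthracene-induced preneoplastic lesions. Samples were tested at 10 µg/mL, with sulforaphane at 1 µg/mL as positive control. The read-out was percent inhibition of lesion formation.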

[2] = Chemoprevention index, ratio of IC50 for mouse Hepa-1c1c7 cells to drug level required to double quinone reductase activity in mouse Hepa-1c1c7 cells; assay type: functional
[3] = Growth inhibition of mouse Hepa-1c1c7 cells; assay type: functional, cell-based
tissue or blood = conditions: Mus musculus, Mammary gland, read-out: INH

Row | Structure (SMILES) | inhibition at 10 µg/mL [1] [%] | Ratio [2] | IC50 [3] [µM] | inhibition at 1 µg/mL (tissue or blood) [%]
1 | COc1cc(/C=C2\Oc3cc(O)ccc3C2=O)ccc1O | 48.2 | 5.4 | 34.6 | –
2 | COc1cc(C2Oc3c(OC)cc(/C=C/C=O)cc3C2CO)ccc1O (racemic) | – | 3.2 | 48.5 | –
3 | O=C(/C=C/c1ccc(O)cc1)c1ccc(O)cc1O [ISOLIQUIRITIGENIN] | 76 | 7.2 | 27.3 | –
4 | C[S+]([O-])CCCCN=C=S (centres undefined) [SULFORAPHANE] | – | 7.2 | 27.3 | 83.7
5 | O=C1/C(=C/c2ccc(O)c(O)c2)Oc2cc(O)ccc21 [SULFURETIN] | 58.5 | 3.8 | 78.5 | –
